Assay results: ChEMBL document CHEMBL2311329, “Synthesis and biological evaluation of a folate-targeted rhaponticin conjugate” (Bioorg Med Chem, 2013)
The source made the active and inactive calls. No cut-off for these calls is given here.

Legend:
[1] = test system: KB; assay: Antitumor activity against FR-positive human KB cells assessed as decrease in cell viability measured after 48 hrs by MTT proliferation assay; format: functional, cell-based
Outline: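 Cells kept in folate-free RPMI with 10% heat-inactivated FCS. Seeded at 1.0 × 10^4 cells/well and left to adhere overnight. Medium then replaced with drug at 0.1–500 nM, with or without 0.01 mM FA competitor, for 48 h at 37 °C. MTT added for 3 h, formazan dissolved in DMSO, A570 read against a no-MTT baseline. Viability given as % of control; 5 repeats.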

[2] = test system: M109; assay: In vivo antitumor activity against FR-positive mouse M109 cells implanted in Balb/c mouse assessed as decrease in tumor volume at 2 umol/kg, iv treated 33 days after implantation for TIW 3 week schedule; format: functional, organism-based
[3] = test system: Mus musculus; assay: Toxicity in FR-positive human KB cells implanted Balb/c mouse assessed as gross toxicity at 2 umol/kg, iv TIW 2 week schedule; format: organism-based; settings: in vivo, 336 h
Outline: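 Female Balb/c mice, 6–7 weeks old, on folate-free diet. 1 × 10^6 KB cells injected into the dorsal subcutis. Dosing began at tumor volumes of 50–110 mm³: 2 µmol/kg iv, three times a week for 2 weeks, alone or with 40-fold excess FA; PBS for controls. Caliper volumes (0.5 × L × W²) every 2–3 days; body weight followed. n = 5 per cohort.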

[4] = Half life in human serum at 37 degC; format: ADME, cell-free
Outline: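 Compound added to human serum at a final 200 µM and held at 37 °C in a water bath for up to 24 h. Samples taken at 1–3, 5, 8, 12, 18 and 24 h (n = 3). Compound recovered by solid-phase extraction after adding 6 M guanidine (pH 7.4), then measured by HPLC as % recovery.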

SMILES: COc1ccc(/C=C/c2cc(O)cc(O[C@@H]3O[C@H](CN)[C@@H](O)[C@H](O)[C@H]3O)c2)cc1O
- inhibition [1]: Active

SMILES: COc1ccc(/C=C/c2cc(O)cc(O[C@@H]3O[C@H](CNC(=O)OCCSSc4ccccn4)[C@@H](O)[C@H](O)[C@H]3O)c2)cc1O
- inhibition [1]: Active

SMILES: COc1ccc(/C=C/c2cc(O)cc(O[C@@H]3O[C@H](CO)[C@@H](O)[C@H](O)[C@H]3O)c2)cc1O [RHAPONTIN]
- inhibition [2]: Active
- Activity [3]: Toxic
- half-life [4]: 3.5 h
- IC50 [1]: 34 nM
